These results are taken from ChEMBL document CHEMBL3856243, “Structure-Activity Relationships and Kinetic Studies of Peptidic Antagonists of CBX Chromodomains” (J Med Chem, 2016).

Activity calls are given as the source filed them. The calls are words filed in the database; no cut-off is given here. Square brackets hold non-standard residues; d marks the D form. Peptide text beside a SMILES is read from it. * marks the point of attachment. Benzoyl(4-tBu) = CC(C)(C)c1ccc(C(=O)*)cc1; Lys(Et2) = CCN(CC)CCCC[C@H](N)C(=O)O

One assay relates to PC-3. As to the kind of experiment: Antiproliferative activity against human PC3 cells assessed as reduction in cell count at 30 uM measured after 72 hrs by DAPI-staining based microscopic method. In kind it is functional. The essentials: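 PC3 cells seeded at 400/well, adhered overnight, then given DMEM + 10% FBS with 30 µM compound or DMSO for 72 h; fixed in ice-cold methanol, rehydrated in PBS, nuclei stained with DAPI (0.05 µg/ml) and counted by high content microscopy; counts normalized to DMSO control (n ≥ 4).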

Assay [1] concerns the target T1, Chromobox protein homolog 8 (Homo sapiens, UniProt Q9HC52).
T1 sequence (Q9HC52 whole entry): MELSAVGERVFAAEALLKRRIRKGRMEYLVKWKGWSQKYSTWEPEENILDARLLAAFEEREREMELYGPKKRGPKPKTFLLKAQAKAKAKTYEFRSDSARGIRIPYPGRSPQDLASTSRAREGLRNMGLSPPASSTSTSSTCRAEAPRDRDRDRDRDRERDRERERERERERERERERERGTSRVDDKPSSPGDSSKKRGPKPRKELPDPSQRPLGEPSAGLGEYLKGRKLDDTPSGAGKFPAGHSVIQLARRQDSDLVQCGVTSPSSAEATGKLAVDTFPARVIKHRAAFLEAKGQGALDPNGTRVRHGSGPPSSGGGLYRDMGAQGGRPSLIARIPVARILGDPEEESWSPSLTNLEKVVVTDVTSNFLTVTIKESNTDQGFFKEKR
As to the kind of experiment: Binding affinity to human N-terminal his-tagged CBX8 chromodomain (8 to 61 residues) expressed in Escherichia coli Rosetta BL21(DE3)pLysS by ITC method.

In assay [2] the target is Chromobox protein homolog 3 (Homo sapiens, UniProt Q13185). The assay is described as follows: Binding affinity to CBX3 chromodomain (unknown origin) by ITC method. On the technique in general: Isothermal titration calorimetry measures the heat released or taken up as one component is titrated into another.
Sequence of Chromobox protein homolog 3 (Q13185 whole entry): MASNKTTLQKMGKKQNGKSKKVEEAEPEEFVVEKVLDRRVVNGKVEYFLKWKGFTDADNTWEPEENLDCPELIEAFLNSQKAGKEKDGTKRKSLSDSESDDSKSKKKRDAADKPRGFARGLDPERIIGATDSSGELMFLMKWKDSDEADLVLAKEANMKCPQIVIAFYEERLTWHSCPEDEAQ
The target of assay [3] is Chromobox protein homolog 1 (Homo sapiens, UniProt P83916). As to the kind of experiment: Binding affinity to CBX1 chromodomain (unknown origin) by ITC method.
Sequence of Chromobox protein homolog 1 (P83916 whole entry): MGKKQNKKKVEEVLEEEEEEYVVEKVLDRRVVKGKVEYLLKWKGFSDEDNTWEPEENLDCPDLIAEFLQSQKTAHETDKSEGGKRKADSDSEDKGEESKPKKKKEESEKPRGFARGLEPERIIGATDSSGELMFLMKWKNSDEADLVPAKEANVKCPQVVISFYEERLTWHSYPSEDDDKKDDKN
Assay [4] addresses T2, Chromodomain Y-like protein (Homo sapiens, UniProt Q9Y232).
T2 sequence (Q9Y232 whole entry): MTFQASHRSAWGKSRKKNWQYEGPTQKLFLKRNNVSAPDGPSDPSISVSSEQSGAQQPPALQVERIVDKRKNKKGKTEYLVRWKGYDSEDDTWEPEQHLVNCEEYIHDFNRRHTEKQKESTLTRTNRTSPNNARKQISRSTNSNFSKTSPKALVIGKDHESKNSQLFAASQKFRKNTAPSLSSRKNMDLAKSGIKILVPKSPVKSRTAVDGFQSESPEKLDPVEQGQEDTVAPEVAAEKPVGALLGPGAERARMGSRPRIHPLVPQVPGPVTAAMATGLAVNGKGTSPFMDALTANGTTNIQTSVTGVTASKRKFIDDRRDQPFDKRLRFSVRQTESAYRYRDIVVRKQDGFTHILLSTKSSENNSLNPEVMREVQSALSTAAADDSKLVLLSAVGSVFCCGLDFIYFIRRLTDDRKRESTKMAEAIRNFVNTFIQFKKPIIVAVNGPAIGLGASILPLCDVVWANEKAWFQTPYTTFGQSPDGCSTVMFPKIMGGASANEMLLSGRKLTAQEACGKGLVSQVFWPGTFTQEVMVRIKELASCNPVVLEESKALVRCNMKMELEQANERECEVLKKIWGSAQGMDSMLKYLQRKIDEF
The assay is described as follows: Binding affinity to human N-terminal GST-tagged CDYL1b chromodomain (1 to 78 residues) expressed in Escherichia coli Rosetta BL21(DE3)pLysS by ITC method.

For assay [5], the target named is T3, Testis-specific chromodomain protein Y 1 (Homo sapiens, UniProt Q9Y6F8).
T3 sequence (Q9Y6F8 whole entry): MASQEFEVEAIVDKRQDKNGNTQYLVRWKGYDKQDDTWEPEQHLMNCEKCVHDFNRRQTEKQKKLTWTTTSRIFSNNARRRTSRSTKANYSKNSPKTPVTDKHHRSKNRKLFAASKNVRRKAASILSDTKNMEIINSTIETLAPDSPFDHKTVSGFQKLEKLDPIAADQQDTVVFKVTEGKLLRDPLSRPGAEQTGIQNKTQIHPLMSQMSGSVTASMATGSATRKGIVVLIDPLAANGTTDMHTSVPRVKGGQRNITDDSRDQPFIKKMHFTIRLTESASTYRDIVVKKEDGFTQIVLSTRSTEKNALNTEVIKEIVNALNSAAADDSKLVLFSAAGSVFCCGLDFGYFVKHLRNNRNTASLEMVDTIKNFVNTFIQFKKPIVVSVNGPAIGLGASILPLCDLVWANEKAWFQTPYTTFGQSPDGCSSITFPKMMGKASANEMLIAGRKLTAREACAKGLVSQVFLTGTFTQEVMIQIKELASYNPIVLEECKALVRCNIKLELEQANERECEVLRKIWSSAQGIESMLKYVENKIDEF
As to the kind of experiment: Binding affinity to human N-terminal GST-tagged CDY1 chromodomain (1 to 101 residues) expressed in Escherichia coli Rosetta BL21(DE3)pLysS by ITC method.

Assay [6] has as its target T4, Chromobox protein homolog 2 (Homo sapiens, UniProt Q14781).
T4 sequence (Q14781 whole entry): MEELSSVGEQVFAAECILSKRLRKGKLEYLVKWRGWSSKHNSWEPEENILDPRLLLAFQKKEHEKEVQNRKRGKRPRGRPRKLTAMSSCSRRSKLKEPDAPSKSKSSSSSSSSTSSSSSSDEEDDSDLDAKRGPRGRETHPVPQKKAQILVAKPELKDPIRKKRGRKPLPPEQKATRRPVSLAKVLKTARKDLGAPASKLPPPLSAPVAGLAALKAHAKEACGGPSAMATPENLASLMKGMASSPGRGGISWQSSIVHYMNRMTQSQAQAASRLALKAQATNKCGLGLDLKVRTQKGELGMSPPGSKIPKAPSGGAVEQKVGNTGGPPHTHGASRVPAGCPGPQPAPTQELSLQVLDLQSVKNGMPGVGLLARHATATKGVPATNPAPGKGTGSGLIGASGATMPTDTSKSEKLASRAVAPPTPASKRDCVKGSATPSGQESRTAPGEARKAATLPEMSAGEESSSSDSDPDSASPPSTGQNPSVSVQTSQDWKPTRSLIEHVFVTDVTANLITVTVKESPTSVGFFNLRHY
The assay is described as follows: Binding affinity to human N-terminal his-tagged CBX2 chromodomain (9 to 66 residues) expressed in Escherichia coli Rosetta BL21(DE3)pLysS by ITC method.

For assay [7], the target named is T5, Chromodomain Y-like protein 2 (Homo sapiens, UniProt Q8N8U2).
T5 sequence (Q8N8U2 whole entry): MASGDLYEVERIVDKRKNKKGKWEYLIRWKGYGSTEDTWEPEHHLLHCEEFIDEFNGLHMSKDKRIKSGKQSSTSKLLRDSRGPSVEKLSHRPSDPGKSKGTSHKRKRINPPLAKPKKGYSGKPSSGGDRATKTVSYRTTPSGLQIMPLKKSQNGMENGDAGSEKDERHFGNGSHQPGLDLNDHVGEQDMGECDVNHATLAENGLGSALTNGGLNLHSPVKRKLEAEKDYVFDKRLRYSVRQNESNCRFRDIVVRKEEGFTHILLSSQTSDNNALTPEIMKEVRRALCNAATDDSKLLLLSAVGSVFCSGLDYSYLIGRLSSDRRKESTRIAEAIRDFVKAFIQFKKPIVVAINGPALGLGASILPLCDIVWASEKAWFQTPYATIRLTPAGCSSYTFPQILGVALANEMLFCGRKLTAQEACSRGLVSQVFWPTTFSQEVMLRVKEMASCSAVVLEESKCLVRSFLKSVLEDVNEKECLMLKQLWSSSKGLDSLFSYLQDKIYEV

Assay [8] concerns the target Chromobox protein homolog 5 (Homo sapiens, UniProt P45973). The assay is described as follows: Binding affinity to CBX5 chromodomain (unknown origin) by ITC method.
Assay [9] deals with T6, Chromobox protein homolog 6 (Homo sapiens, UniProt O95503).
T6 sequence (O95503 whole entry): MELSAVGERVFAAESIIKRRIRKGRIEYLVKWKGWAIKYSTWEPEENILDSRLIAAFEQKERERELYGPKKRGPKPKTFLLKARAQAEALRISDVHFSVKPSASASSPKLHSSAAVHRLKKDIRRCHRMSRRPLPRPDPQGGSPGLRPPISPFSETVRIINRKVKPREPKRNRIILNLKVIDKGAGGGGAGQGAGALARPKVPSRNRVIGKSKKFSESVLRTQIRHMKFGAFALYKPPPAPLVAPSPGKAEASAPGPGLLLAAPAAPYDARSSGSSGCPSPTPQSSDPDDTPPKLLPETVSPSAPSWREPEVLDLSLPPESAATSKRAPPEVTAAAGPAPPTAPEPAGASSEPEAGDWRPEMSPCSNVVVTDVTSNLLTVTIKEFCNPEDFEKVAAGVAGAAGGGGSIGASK
The assay is described as follows: Binding affinity to human N-terminal his-tagged CBX6 chromodomain (8 to 65 residues) expressed in Escherichia coli Rosetta BL21(DE3)pLysS by ITC method.

Sequence of Chromobox protein homolog 5 (P45973 whole entry): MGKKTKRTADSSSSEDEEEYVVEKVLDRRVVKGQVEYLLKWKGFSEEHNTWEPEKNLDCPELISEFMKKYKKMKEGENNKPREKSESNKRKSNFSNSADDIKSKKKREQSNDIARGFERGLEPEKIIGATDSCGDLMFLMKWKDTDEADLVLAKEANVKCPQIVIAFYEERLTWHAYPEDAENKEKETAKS

As for `CCN(CC)CCCC[C@H](NC(=O)[C@H](CC(C)C)NC(=O)[C@H](C)NC(=O)[C@H](Cc1ccccc1)NC(=O)c1ccc(C(C)(C)C)cc1)C(=O)N[C@@H](CO)C(=O)OC` ({Benzoyl(4-tBu)}-FAL[Lys(Et2)]S-OMe), the result with PC-3 was Active. Moreover, the Kd in assay [1] was 1200 nM; in [2], > 100000 nM; in assay [3] it was > 100000 nM; in [4], 910 nM; in assay [5] it was 6300 nM; in assay [6] it was 1800 nM. In addition, the Kd in assay [7] was 850 nM; in assay [8] it was > 100000 nM; in assay [9], 610 nM.

Broadly, the Kd is the constant that tells how readily two partners part at equilibrium. A low value points to tighter binding.
